# Reference: ChEMBL document CHEMBL4765301, “Discovery of novel TNNI3K inhibitor suppresses pyroptosis and apoptosis in murine myocardial infarction injury” (Eur J Med Chem, 2020)
# Calls of active or inactive are those of the source. No cut-off for these calls is given here.
# Experiments:
# [1] = biological target: Vascular endothelial growth factor receptor 1 (Homo sapiens) (UniProt P17948); experiment: Inhibition of recombinant human FLT1 (783 to end residues) assessed as residual activity at 1 uM using KKKSPGEYVNIEFG as substrate incubated for 40 mins by [gamma-33P]-ATP scintillation counting based radiometry assay relative to control
# Chain of Vascular endothelial growth factor receptor 1 (Homo sapiens) (P17948 whole entry): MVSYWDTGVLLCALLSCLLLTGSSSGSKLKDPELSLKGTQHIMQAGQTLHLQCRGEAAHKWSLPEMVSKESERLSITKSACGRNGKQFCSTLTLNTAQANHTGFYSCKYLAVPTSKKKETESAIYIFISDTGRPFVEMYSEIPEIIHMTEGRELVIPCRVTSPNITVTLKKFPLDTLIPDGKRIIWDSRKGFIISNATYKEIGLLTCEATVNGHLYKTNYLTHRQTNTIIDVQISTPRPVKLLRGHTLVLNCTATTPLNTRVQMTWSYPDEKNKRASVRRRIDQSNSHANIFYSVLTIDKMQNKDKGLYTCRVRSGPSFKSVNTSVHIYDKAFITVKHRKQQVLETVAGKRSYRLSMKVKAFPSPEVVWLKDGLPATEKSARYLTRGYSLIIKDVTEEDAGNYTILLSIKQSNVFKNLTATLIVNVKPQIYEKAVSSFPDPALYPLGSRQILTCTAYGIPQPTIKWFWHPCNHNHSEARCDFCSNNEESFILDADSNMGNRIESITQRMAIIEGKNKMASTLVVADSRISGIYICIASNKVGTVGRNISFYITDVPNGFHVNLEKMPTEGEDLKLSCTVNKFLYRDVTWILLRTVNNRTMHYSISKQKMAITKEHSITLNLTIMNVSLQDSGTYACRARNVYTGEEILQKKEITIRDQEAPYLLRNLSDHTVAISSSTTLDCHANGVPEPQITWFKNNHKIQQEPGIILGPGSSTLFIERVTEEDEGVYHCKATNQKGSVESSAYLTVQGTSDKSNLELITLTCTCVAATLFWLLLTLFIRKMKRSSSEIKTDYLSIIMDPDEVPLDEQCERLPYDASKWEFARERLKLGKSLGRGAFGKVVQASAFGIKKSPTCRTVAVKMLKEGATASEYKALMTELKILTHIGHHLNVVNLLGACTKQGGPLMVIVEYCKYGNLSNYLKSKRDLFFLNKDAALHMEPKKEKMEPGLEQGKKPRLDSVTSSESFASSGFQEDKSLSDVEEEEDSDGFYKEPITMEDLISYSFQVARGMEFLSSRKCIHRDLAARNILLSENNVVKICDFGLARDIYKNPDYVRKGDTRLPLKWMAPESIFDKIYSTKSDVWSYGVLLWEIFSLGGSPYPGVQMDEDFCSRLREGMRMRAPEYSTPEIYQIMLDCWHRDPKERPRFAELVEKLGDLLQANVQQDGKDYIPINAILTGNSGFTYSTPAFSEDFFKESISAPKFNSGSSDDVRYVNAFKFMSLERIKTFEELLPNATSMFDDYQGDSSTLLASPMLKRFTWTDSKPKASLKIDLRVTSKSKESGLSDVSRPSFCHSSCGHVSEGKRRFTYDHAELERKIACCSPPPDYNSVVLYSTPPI
# [2] = tested on: H9c2; experiment: Cytoprotective activity against OGD-induced cell death in rat H9c2 cells assessed as cell viability at 1 uM incubated for 24 hrs by MTT assay (reference value: 42.08 to 49.11 %); assay type: functional; details: read-out: Activity
# [3] = tested on: H9c2; experiment: Inhibition of OGD-induced apoptosis in rat H9c2 cells assessed as early apoptotic cells at 1 uM incubated for 24 hrs by annexinV-FITC and PI staining based flow cytometry analysis (reference value: 3.53 %); assay type: functional
# [4] = tested on: H9c2; experiment: Inhibition of OGD-induced apoptosis in rat H9c2 cells assessed as reduction in NLRP3 level at 0.5 to 1 uM by immunofluorescence staining based fluorescence microscopy; assay type: functional, cell-based; details: dose 0.5-1 µM
# Procedure, shortened: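 In OGD-exposed H9c2 cells treated with 0.5 or 1.0 µM inhibitor, intracellular distribution and co-localisation of caspase-1 and NLRP3 were assessed by immunofluorescence microscopy.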
# [5] = tested on: H9c2; experiment: Inhibition of OGD-induced apoptosis in rat H9c2 cells assessed as reduction in cytochromeC level by Western blot analysis; assay type: functional, cell-based; details: dose 0.5-1 µM
# Procedure, shortened: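 H9c2 cells under OGD were treated with saline or 0.5 or 1.0 µM inhibitor. Cells were trypsinised, washed in cold PBS, lysed in RIPA with sonication and centrifuged 30 min. Total protein was quantified and separated by SDS-PAGE, then transferred to PVDF. Blots were probed with primary and secondary antibodies and detected by ECL.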
# [6] = tested on: H9c2; experiment: Inhibition of OGD-induced apoptosis in rat H9c2 cells assessed as viable cells at 1 uM incubated for 24 hrs by annexinV-FITC and PI staining based flow cytometry analysis (reference value: 85 %); assay type: functional
# [7] = biological target: T1, Serine/threonine-protein kinase TNNI3K (Rattus norvegicus) (UniProt Q7TQP6); experiment: Inhibition of TNNI3K in rat H9c2 cells assessed as reduction in p38 phosphorylation at 0.5 to 1 uM by Western blot analysis; details: dose 0.5-1 µM
# T1 sequence (whole entry): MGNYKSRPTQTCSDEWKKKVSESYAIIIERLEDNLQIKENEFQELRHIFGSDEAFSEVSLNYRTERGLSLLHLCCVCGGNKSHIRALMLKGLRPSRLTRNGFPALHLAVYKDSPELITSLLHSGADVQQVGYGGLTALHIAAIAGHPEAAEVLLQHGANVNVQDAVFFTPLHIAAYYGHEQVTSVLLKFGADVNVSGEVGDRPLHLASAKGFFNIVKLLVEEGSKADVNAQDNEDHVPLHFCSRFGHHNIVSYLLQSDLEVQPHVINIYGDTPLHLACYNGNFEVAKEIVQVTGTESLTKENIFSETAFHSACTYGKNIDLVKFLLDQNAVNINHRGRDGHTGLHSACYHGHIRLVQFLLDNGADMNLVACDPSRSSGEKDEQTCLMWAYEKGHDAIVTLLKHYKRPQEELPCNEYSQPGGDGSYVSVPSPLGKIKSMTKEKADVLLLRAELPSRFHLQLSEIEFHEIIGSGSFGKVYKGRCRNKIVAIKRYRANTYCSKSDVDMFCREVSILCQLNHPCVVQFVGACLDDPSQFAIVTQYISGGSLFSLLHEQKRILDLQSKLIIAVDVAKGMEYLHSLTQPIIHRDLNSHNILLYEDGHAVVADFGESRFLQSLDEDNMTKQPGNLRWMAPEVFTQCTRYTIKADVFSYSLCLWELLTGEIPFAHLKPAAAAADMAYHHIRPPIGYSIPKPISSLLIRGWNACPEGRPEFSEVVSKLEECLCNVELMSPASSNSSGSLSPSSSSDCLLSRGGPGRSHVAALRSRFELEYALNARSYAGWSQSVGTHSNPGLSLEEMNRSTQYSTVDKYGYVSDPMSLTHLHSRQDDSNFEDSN
# [8] = tested on: Mus musculus; experiment: In vivo inhibition of TNNI3K in C57BL/6 mouse assessed as reduction in GSDMD at 25 mg/kg, ip administered for 28 days and measured on day 28 by immunohistochemical staining based fluorescence microscopy; assay type: functional, organism-based; details: time 28.0 day
# Procedure, shortened: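 Male C57BL/6 mice (5-6 weeks) with LAD-ligation MI; sham, saline or 25 mg/kg ip every two days, n=4, 28 days. Heart sections given EDTA (pH 8.0) or citrate (pH 6.0) microwave antigen retrieval, then primary antibody 30-40 min at 37°C. Detection by HRP polymer secondary with DAB (IHC) or fluorescent secondary (IF). Positive cells were quantified.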
# [9] = biological target: T2, Serine/threonine-protein kinase TNNI3K (Homo sapiens) (UniProt Q59H18); experiment: Inhibition of TNNI3K (unknown origin) assessed as residual activity at 1 uM using biotinylated CTnI as substrate by HTRF analysis relative to control
# T2 sequence (whole entry): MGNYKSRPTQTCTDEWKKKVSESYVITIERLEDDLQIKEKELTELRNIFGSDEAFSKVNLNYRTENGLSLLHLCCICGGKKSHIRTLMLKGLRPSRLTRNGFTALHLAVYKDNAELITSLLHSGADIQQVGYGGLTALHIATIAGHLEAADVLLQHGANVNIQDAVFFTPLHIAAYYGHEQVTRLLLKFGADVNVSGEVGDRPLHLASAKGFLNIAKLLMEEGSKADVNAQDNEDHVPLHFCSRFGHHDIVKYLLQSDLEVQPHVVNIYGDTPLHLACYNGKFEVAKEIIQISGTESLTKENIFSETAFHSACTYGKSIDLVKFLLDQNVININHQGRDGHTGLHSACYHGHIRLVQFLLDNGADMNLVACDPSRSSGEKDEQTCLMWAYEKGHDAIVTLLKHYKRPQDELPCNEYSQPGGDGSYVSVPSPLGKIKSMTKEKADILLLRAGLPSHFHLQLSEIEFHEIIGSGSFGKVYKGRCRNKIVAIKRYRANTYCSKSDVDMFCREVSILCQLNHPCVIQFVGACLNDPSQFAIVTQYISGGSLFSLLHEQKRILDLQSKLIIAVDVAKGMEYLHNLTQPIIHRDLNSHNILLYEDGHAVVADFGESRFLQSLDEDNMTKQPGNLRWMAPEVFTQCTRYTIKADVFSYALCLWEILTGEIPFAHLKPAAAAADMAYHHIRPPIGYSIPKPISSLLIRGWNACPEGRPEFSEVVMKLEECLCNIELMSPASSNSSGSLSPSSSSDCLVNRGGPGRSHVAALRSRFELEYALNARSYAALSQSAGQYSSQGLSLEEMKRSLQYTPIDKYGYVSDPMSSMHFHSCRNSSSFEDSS
# Procedure, shortened: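 TNNI3K was assayed by HTRF using a GST-tagged TNNI3K kinase domain and a biotinylated cardiac troponin I substrate peptide, followed by the two HTRF detection reagents. Compounds were screened at 1.0 µM, then IC50s were determined.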
# [10] = biological target: Receptor tyrosine-protein kinase erbB-2 (Homo sapiens) (UniProt P04626); experiment: Inhibition of recombinant human HER2 (676 to end residues) assessed as residual activity at 1 uM using poly(Glu, Tyr) 4:1 as substrate incubated for 40 mins by [gamma-33P]-ATP scintillation counting based radiometry assay relative to control
# Chain of Receptor tyrosine-protein kinase erbB-2 (Homo sapiens) (P04626 whole entry): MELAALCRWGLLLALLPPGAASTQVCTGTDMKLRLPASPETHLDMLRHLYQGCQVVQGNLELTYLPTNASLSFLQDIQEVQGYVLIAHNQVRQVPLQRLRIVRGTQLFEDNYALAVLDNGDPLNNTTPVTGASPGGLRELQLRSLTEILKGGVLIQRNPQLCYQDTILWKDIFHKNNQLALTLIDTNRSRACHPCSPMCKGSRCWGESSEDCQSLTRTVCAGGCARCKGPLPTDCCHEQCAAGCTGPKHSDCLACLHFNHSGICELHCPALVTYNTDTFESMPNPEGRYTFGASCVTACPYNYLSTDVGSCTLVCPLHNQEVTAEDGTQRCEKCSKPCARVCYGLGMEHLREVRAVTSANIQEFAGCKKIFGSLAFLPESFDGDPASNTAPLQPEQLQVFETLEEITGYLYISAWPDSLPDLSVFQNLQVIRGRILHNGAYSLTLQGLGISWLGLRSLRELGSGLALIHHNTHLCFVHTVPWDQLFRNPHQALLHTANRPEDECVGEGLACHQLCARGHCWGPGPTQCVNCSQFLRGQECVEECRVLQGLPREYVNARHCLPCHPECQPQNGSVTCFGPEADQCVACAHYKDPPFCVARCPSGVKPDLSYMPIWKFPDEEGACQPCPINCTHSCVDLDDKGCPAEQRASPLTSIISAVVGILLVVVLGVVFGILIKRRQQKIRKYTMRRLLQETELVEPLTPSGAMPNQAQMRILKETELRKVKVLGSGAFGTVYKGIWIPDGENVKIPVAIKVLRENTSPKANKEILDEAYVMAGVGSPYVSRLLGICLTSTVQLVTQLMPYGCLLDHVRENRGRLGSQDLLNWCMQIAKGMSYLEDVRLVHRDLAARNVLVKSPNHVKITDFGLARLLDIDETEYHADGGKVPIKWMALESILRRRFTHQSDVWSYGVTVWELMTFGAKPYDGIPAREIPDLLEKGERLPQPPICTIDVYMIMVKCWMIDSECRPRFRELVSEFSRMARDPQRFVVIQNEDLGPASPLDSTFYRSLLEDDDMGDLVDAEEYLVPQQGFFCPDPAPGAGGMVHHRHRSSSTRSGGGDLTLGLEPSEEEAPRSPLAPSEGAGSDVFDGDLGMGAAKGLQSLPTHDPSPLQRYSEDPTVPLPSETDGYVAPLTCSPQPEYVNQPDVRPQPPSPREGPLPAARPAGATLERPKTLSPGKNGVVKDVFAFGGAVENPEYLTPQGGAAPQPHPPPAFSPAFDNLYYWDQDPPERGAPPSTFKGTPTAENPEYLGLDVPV
smiles,measurement,setting,value
CN(C)CCCN1CCc2c(sc3ncnc(Nc4ccc(N(C)C)c(NC(=O)c5ccco5)c4)c23)C1,Activity,[1],91%
same,viability at 1 µM,[2],73.8%
same,inhibition at 1 µM,[3],3.17%
same,inhibition,[4],Active
same,inhibition,[5],Dose-dependent effect
same,inhibition at 1 µM,[6],90.7%
same,inhibition,[7],Active
same,inhibition,[8],Active
same,Activity,[9],28%
same,Activity,[10],96%
